18 molecules from ChEMBL document CHEMBL1127816, “Synthesis and antiestrogenic activity of diaryl thioether derivatives” (1994) can be followed below.

Activity calls are given as the source filed them. The rule behind the calls is not given here.

Test [1] deals with T1, Estrogen receptor (Homo sapiens) (UniProt Q92731+P03372). Briefly: Ability to stimulate the basal cell proliferation of ZR-75-1 cells at a dose of 1 uM. The test is classed as functional, cell-based. The essentials:
(§1)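 ZR-75-1 cells were plated at 10 000 cells/dish in phenol-red-free SD medium (5% dextran-charcoal FBS) and allowed to adhere for 3 days. Compound was added at 1 uM without E2 (controls received 0.1% ethanol). Cells were incubated for 9 days at 37 °C with medium renewed every 2-3 days. Basal proliferation was read as DNA content (ng/dish). Done in triplicate.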

The target in test [2] is T2, Estrogen receptor (Rattus norvegicus) (UniProt P06211+Q62986). Nature of the test: Relative binding affinity (RBA) on estrogen receptor was measured by in vitro using cytosol from the immature rat uterus. The format is protein assay. In a few lines:
(§2)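 Competitive displacement of [3H]estradiol from estrogen receptor. Incubation was 3 h at 25 °C. Nonspecific binding was defined with 1000 nM unlabeled estradiol. RBA = 100 × IC50(estradiol)/IC50(compound), with estradiol set at 100%.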

Test [3] can be described thus: Compound was tested for percent inhibition of the Estradiol (E2) induced cell proliferation. Details: concentration or dose not given beside the values.
The target of test [4] is T1, Estrogen receptor (Homo sapiens). Briefly: Ability to inhibit E2-induced proliferation of ZR-75-1 cells at a dose of 1 uM. The test is classed as functional, cell-based. The essentials:
(§3)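 ZR-75-1 cells (passages 90-96, kept in phenol-red-free RPMI-1640 with 10 nM E2) were plated at 10 000 cells/dish in SD medium (5% dextran-charcoal FBS, insulin) and allowed to adhere for 3 days. They were then treated for 9 days at 37 °C with compound (1 uM, ethanol vehicle 0.1%) plus E2 0.1 nM, with medium changed every 2-3 days. Read-out was DNA content. % inhibition = 100 − [(D−B)/(C−A)]×100. Done in triplicate.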

Test [5] is described as follows: Antiestrogenic activity against Estradiol (E2) induced cell proliferation. Details: concentration or dose not given beside the values.
Test [6] deals with T2, Estrogen receptor (Rattus norvegicus). Nature of the test: Relative binding affinity (RBA) on estrogen receptor was measured by in vitro using cytosol from the immature rat uterus; N means no binding observed. The test is classed as protein assay. In a few lines:
as §2

In test [7] the test system is ZR-75-1. Nature of the test: (§4) Inhibition of E2-induced proliferation of ZR-75-1 cells at 1 uM. The test is classed as functional, Homo sapiens. In a few lines: as §3
Test [8] deals with ZR-75-1. The test is described as §4. The test is classed as functional, Homo sapiens. In a few lines:
as §3
This is another data set of the same source.

The subject of test [9] is ZR-75-1. Briefly: Stimulation of basal cell proliferation of ZR-75-1 cells at 1 uM. The test is classed as functional, Homo sapiens. In a few lines: as §1
Test [10] in a line: Percent inhibition of Estradiol (E2) induced cell proliferation. More on the design: scale not given: the % may be the effect or the level left.

Regarding `CCCCN(C)C(=O)CCCCCCCCCCSC(Cc1ccc(O)cc1)c1ccc(O)cc1` (stereo not drawn), the Binding ((ng of DNA) dish-1) in [1] was 1150. The molecule also gave an RBA in test [2] of 0.01%. The Activity in test [3] stood at 80%. This molecule had a DNA content per dish (cell proliferation) ((ng of DNA) dish-1) in test [4] of 1390.

`CCCCN(C)C(=O)CCSC(Cc1ccc(O)cc1)c1ccc(OC)cc1` (stereo not drawn): the Binding ((ng of DNA) dish-1) in test [1] stood at 684. In test [2], this molecule gave an RBA of 0.01%. Also, the Activity in [5] came to 66%. The same molecule had a DNA content per dish (cell proliferation) ((ng of DNA) dish-1) in [4] of 902.

For `CCCCN(C)C(=O)CCSC(Cc1ccc(OC)cc1)c1ccc(OC)cc1` (stereo not drawn), the Binding ((ng of DNA) dish-1) in test [1] came to 741. In addition, in test [6], the “relative binding affinity (RBA)” value was “inactive”. In [5], this molecule registered an Activity of 57%. The molecule also had a DNA content per dish (cell proliferation) ((ng of DNA) dish-1) in test [4] of 1010.

For the molecule `CCCCN(C)C(=O)CCCCCCCCCCSC(Cc1ccc(OCc2ccccc2)cc1)c1ccc(OC)cc1` (stereo not drawn), the Binding ((ng of DNA) dish-1) in test [1] came out at 749. For the same molecule, the Activity in test [5] was 42%. Further, the DNA content per dish (cell proliferation) ((ng of DNA) dish-1) in test [4] was determined as 1120.

For the molecule `CCCCN(C)C(=O)CCCCCCCSC(Cc1ccc(O)cc1)c1ccc(OC)cc1` (stereo not drawn), the Binding ((ng of DNA) dish-1) in [1] is 698. This molecule also showed an RBA in [2] of 0.05%. In addition, the Activity in test [5] came to 66%. Besides, in [4], the DNA content per dish (cell proliferation) ((ng of DNA) dish-1) turned out to be 915.

In [1], `CCCCN(C)C(=O)CCSC(Cc1ccc(OCc2ccccc2)cc1)c1ccc(OC)cc1` (stereo not drawn) had a Binding ((ng of DNA) dish-1) of 789. In addition, in test [6], the “relative binding affinity (RBA)” value is “inactive”. Moreover, the Activity in [5] was 64%. In test [4], this molecule registered a DNA content per dish (cell proliferation) ((ng of DNA) dish-1) of 1020.

`CCCCN(C)C(=O)CCCCCCCSC(Cc1ccc(OC)cc1)c1ccc(OC)cc1` (stereo not drawn) showed a Binding ((ng of DNA) dish-1) in test [1] of 746. In addition, in [6], the “relative binding affinity (RBA)” value was “inactive”. Also, the Activity in test [5] came to 36%. This molecule also showed a DNA content per dish (cell proliferation) ((ng of DNA) dish-1) in test [4] of 1150.

As for `CCCCN(C)C(=O)CCCCCCCSC(Cc1ccc(O)cc1)c1ccc(O)cc1` (stereo not drawn), the Binding ((ng of DNA) dish-1) in [1] came to 1410. This molecule also had an RBA in test [2] of 0.01%. The Activity in [3] stood at 44%. This molecule yielded a DNA content per dish (cell proliferation) ((ng of DNA) dish-1) in [4] of 2070.

On to `CCCCN(C)C(=O)CCCCCCCCCCSC(Cc1ccc(O)cc1)c1ccc(OC)cc1` (stereo not drawn), for which the Binding ((ng of DNA) dish-1) in test [1] was determined as 733. Also, the “relative binding affinity (RBA)” value in [6] is “inactive”. The same molecule gave an Activity in test [5] of 8%. This molecule also gave a DNA content per dish (cell proliferation) ((ng of DNA) dish-1) in test [4] of 1320.

`COc1ccc(C(Cc2ccc(O)cc2)SCCCCCCCCCCCO)cc1` (stereo not drawn) yielded a Binding ((ng of DNA) dish-1) in [1] of 839. In test [2], this molecule had an RBA of 0.02%. The molecule further gave an Activity in [3] of 31%. In test [4], this molecule showed a DNA content per dish (cell proliferation) ((ng of DNA) dish-1) of 1280.

`CCCCN(C)C(=O)CCCCCCCCCCCSC(Cc1ccc(O)cc1)c1ccc(OC)cc1` (stereo not drawn): in test [1], the Binding ((ng of DNA) dish-1) worked out at 807. The “relative binding affinity (RBA)” value in test [6] is “inactive”. This molecule showed an Activity in test [5] of 55%. The molecule also returned a DNA content per dish (cell proliferation) ((ng of DNA) dish-1) in test [4] of 1090.

Molecule `CCCCN(C)C(=O)CCCCCCCCCCC1Cc2cc(O)ccc2[C@H]2CC[C@]3(C)[C@@H](O)[C@H](Cl)C[C@H]3[C@H]12` (stereo partly drawn) had an RBA in test [2] of 1.2%. The Activity in test [5] is 103%; in test [3] it was 94%. Further, the Binding is on record as 1403 (ng of DNA) dish-1 in [7], 662 (ng of DNA) dish-1 in test [8] and 679 (ng of DNA) dish-1 in [9].

The molecule `CCCCN(C)C(=O)CCCCCSC(Cc1ccc(O)cc1)c1ccc(O)cc1` (stereo not drawn) displayed a Binding ((ng of DNA) dish-1) in test [1] of 1440. Besides, the RBA in test [2] came out at 0.01%. The molecule further came in with an Activity in test [10] of 49%. This molecule also returned a DNA content per dish (cell proliferation) ((ng of DNA) dish-1) in test [4] of 2050.

`CCCCN(C)C(=O)CCCCCCCCCCCSC(Cc1ccc(OC)cc1)c1ccc(OC)cc1` (stereo not drawn) displayed a Binding ((ng of DNA) dish-1) in test [1] of 800. Besides, the “relative binding affinity (RBA)” value in test [6] was “inactive”. The Activity in test [5] turned out to be 13%. In addition, the DNA content per dish (cell proliferation) ((ng of DNA) dish-1) in [4] came out at 1350.

In [1], `CCCCN(C)C(=O)CCCCCCCSC(Cc1ccc(OCc2ccccc2)cc1)c1ccc(OC)cc1` (stereo not drawn) yielded a Binding ((ng of DNA) dish-1) of 791. Besides, the “relative binding affinity (RBA)” value in test [6] was “inactive”. In test [5], this molecule returned an Activity of 56%. For the same molecule, the DNA content per dish (cell proliferation) ((ng of DNA) dish-1) in test [4] was determined as 1070.

In turn, `OCCCCCCCCCCCSC(Cc1ccc(O)cc1)c1ccc(O)cc1` (stereo not drawn) displayed a Binding ((ng of DNA) dish-1) in [1] of 1540. The molecule further registered an RBA in test [2] of 0.02%. This molecule had an Activity in [3] of 42%. The DNA content per dish (cell proliferation) ((ng of DNA) dish-1) in test [4] was determined as 2230.

For `CCCCN(C)C(=O)CCSC(Cc1ccc(O)cc1)c1ccc(O)cc1` (stereo not drawn), in test [1], the Binding ((ng of DNA) dish-1) was 1890. The RBA in test [2] was 0.01%. Further, the Activity in [3] was found to be 40%. In addition, in test [4], the DNA content per dish (cell proliferation) ((ng of DNA) dish-1) was determined as 2600.

In turn, `COc1ccc(C(Cc2ccc(OCc3ccccc3)cc2)SCCCCCCCCCCCO)cc1` (stereo not drawn) returned a Binding ((ng of DNA) dish-1) in [1] of 725. For the same molecule, in test [6], the “relative binding affinity (RBA)” value is “inactive”. This molecule returned an Activity in test [5] of 41%. In test [4], this molecule yielded a DNA content per dish (cell proliferation) ((ng of DNA) dish-1) of 1100.
